According to ChEMBL document CHEMBL3286182, “4-aminoquinolone piperidine amides: noncovalent inhibitors of DprE1 with long residence time and potent antimycobacterial activity” (J Med Chem, 2014):
Converted amounts (≈) assume the structure as drawn. The source made the active and inactive calls. The rule behind the calls is not given here.

Experiments:
[1] = system: Mycobacterium tuberculosis; experiment: Antimycobacterial activity against Mycobacterium tuberculosis H37Rv after 5 days by standard microdilution method; type: functional; settings: 120 h
[2] = system: Mycolicibacterium smegmatis; experiment: Antimicrobial activity against Mycobacterium smegmatis mc2155 at 100 uM; type: functional, organism-based; settings: str. MC2 155
Escherichia coli [3] = experiment: Antimicrobial activity against Escherichia coli ARC524 at 100 uM; type: functional, organism-based
Outline: (§1)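 Nonmycobacterial panel of Candida albicans, Gram-negative and Gram-positive pathogens.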

[4] = Cytotoxicity against human A549 cells after 72 hrs by resazurin based fluorescence assay; type: cell-based; settings: read-out: MIC
Outline: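 Cytotoxicity read as MMIC, the MIC on the A549 cell line.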

[5] = system: Mycolicibacterium smegmatis; experiment: Antimicrobial activity against Mycobacterium smegmatis ATCC 607 at 100 uM; type: functional, organism-based
[6] = Permeability of the compound from basolateral to apical side in human Caco2 cells; type: ADME, cell-based; settings: Caco-2, read-out: permeability
[7] = Clearance in Wistar rat at 2 mg/kg, iv; type: ADME, organism-based; parameters: dose 2 mg/kg, route intravenous; settings: in vivo
Outline: (§2)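 Male Wistar rats given a single dose, 2 mg/kg intravenously or 10 mg/kg orally. Plasma concentration followed over time, n = 2 per compound. Parameters taken from the plasma curves: C0 (iv), Cmax (oral), AUC0−∞, elimination half-life, plasma clearance, Vss and oral bioavailability.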

[8] = Oral bioavailability in Wistar rat at 10 mg/kg; type: ADME, organism-based; settings: in vivo; outline: as §2
Streptococcus pneumoniae = experiment: Antimicrobial activity against Streptococcus pneumoniae ARC548 at 100 uM; type: functional, organism-based; outline: as §1
Klebsiella pneumoniae = experiment: Antimicrobial activity against Klebsiella pneumoniae ARC1865 at 100 uM; type: functional, organism-based; outline: as §1
[9] = Initial plasma concentration in Wistar rat at 2 mg/kg, iv; type: ADME, organism-based; parameters: dose 2 mg/kg, route intravenous; outline: as §2
Pseudomonas aeruginosa [10] = experiment: Antimicrobial activity against Pseudomonas aeruginosa ARC545 at 100 uM; type: functional, organism-based; outline: as §1
[11] = Intrinsic clearance in rat cryopreserved hepatocytes assessed per 10^6 cells at 1 uM up to 120 mins by LC-MS/MS analysis; type: ADME, cell-based, Hepatocyte; settings: read-out: CLH
Cytochrome P450 1A2 = target: T1, Cytochrome P450 1A2 (Homo sapiens, UniProt P05177); experiment: Inhibition of CYP1A2 (unknown origin); type: ADME
T1 sequence (P05177 whole entry): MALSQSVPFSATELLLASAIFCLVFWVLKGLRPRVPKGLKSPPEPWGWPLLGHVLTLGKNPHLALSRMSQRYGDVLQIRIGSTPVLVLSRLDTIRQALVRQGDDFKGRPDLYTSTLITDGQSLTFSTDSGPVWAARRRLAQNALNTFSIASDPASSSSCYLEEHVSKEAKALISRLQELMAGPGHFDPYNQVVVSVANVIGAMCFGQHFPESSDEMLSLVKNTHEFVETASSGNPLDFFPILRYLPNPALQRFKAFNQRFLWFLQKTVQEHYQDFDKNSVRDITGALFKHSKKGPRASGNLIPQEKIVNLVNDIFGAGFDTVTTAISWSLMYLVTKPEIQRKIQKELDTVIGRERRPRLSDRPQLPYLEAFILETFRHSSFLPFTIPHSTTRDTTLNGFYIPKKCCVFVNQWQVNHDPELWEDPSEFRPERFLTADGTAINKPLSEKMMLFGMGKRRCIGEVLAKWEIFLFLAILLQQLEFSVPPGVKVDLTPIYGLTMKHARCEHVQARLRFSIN
Outline: (§3)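 CYP inhibition IC50 measured on isoforms CYP3A4, CYP2D6, CYP2C9, CYP2C19 and CYP1A2.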

[12] = Fraction unbound in human plasma at 20 uM after 18 hrs by equilibrium dialysis method; type: ADME, cell-free
Cytochrome P450 2C9 = Cytochrome P450 2C9 (Homo sapiens, UniProt P11712); experiment: Inhibition of CYP2C9 (unknown origin); type: ADME; outline: as §3
Sequence of Cytochrome P450 2C9 (P11712 whole entry): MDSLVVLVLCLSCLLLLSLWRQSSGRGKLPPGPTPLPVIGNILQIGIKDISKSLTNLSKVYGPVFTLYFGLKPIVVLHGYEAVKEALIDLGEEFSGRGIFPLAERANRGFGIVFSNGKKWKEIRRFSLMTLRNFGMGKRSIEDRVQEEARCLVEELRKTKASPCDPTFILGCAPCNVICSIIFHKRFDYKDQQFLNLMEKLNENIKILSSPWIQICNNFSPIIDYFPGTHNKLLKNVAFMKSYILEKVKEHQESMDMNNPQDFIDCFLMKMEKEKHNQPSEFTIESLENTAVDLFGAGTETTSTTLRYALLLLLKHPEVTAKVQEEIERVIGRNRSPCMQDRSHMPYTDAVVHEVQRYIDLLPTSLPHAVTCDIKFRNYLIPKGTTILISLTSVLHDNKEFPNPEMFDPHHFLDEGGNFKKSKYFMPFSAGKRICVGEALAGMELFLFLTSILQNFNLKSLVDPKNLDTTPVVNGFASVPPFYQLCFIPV

[13] = Elimination half life in Wistar rat at 2 mg/kg, iv; type: ADME, organism-based; parameters: dose 2 mg/kg, route intravenous; settings: in vivo, read-out: beta t1/2 (converted); outline: as §2
Cytochrome P450 3A4 = Cytochrome P450 3A4 (Homo sapiens, UniProt P08684); experiment: Inhibition of CYP3A4 (unknown origin); type: ADME; outline: as §3
Sequence of Cytochrome P450 3A4 (P08684 whole entry): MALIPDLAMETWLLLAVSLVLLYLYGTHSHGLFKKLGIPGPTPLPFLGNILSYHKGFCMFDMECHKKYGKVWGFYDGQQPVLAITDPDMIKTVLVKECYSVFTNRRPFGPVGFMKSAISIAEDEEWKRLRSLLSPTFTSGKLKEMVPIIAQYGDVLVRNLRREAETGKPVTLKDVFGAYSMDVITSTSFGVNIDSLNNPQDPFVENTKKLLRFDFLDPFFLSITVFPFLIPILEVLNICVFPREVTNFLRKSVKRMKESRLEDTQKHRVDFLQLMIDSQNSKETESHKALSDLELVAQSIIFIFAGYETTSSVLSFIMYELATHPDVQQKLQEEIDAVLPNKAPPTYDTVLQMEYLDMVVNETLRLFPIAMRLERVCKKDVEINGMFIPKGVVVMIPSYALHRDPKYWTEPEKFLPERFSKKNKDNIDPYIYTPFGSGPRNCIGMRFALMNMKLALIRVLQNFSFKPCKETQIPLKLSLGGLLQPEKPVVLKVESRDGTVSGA

[14] = Solubility of the compound in 0.1 M phosphate buffer at pH 7.4 after 24 hrs by UV and MS analysis; type: physicochemical
[15] = Octanol-water partition coefficient, log D of the compound by shake-flask method; type: physicochemical
[16] = Cmax in Wistar rat at 10 mg/kg, po; type: ADME, organism-based; parameters: dose 10 mg/kg, route oral; settings: in vivo; outline: as §2
Staphylococcus aureus = experiment: Antimicrobial activity against Staphylococcus aureus ARC517 at 100 uM; type: functional, organism-based; outline: as §1
[17] = Inhibition of Mycobacterium smegmatis recombinant DprE1 using farnesylphosphoryl-beta-D-ribofuranose as substrate assessed as conversion of amplex red to resorufin after 30 mins; parameters: species or system Mycolicibacterium smegmatis
Outline: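 Msm DprE1 (thioredoxin-6His fusion of Msm Rv3790) at 75 nM, preincubated 30 min with 10 μM FAD. Buffer: 50 mM glycylglycine pH 8.5, 200 mM potassium glutamate, 0.002% Brij-35, 2% DMSO, 25 °C. Started with 300 μM farnesylphosphoryl-β-D-ribofuranose, 0.01 mg/mL HRP and 50 μM Amplex Red.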

Haemophilus influenzae [18] = experiment: Antimicrobial activity against Haemophilus influenzae ARC446 at 100 uM; type: functional, organism-based; outline: as §1
Pseudomonas aeruginosa [19] = experiment: Antimicrobial activity against Pseudomonas aeruginosa ARC546 at 100 uM; type: functional, organism-based; outline: as §1
Adenosine receptor A1 = target: T2, Adenosine receptor A1 (Homo sapiens, UniProt P30542); experiment: Inhibition of adenosine A1 receptor (unknown origin)
T2 sequence (P30542 whole entry): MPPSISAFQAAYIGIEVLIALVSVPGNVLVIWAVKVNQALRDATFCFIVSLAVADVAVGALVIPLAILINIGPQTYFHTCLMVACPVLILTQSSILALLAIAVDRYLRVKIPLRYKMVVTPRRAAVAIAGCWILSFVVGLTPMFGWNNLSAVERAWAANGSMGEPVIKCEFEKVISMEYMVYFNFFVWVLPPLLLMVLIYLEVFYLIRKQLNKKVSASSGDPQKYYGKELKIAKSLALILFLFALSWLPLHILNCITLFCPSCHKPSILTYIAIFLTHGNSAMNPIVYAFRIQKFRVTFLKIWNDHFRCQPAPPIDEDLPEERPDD
Outline: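 Secondary pharmacology panel of binding, enzyme and functional assays covering 24 molecular targets. Activity recorded as a defined Ki/IC50/EC50.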

[20] = Volume of distribution at steady state in Wistar rat at 2 mg/kg, iv; type: ADME, organism-based; parameters: dose 2 mg/kg, route intravenous; settings: in vivo, read-out: Vdss; outline: as §2
[21] = target: Voltage-gated inwardly rectifying potassium channel KCNH2 (Homo sapiens, UniProt Q12809); experiment: Inhibition of human ERG by medium-throughput electrophysiology
Sequence of Voltage-gated inwardly rectifying potassium channel KCNH2 (Q12809 whole entry): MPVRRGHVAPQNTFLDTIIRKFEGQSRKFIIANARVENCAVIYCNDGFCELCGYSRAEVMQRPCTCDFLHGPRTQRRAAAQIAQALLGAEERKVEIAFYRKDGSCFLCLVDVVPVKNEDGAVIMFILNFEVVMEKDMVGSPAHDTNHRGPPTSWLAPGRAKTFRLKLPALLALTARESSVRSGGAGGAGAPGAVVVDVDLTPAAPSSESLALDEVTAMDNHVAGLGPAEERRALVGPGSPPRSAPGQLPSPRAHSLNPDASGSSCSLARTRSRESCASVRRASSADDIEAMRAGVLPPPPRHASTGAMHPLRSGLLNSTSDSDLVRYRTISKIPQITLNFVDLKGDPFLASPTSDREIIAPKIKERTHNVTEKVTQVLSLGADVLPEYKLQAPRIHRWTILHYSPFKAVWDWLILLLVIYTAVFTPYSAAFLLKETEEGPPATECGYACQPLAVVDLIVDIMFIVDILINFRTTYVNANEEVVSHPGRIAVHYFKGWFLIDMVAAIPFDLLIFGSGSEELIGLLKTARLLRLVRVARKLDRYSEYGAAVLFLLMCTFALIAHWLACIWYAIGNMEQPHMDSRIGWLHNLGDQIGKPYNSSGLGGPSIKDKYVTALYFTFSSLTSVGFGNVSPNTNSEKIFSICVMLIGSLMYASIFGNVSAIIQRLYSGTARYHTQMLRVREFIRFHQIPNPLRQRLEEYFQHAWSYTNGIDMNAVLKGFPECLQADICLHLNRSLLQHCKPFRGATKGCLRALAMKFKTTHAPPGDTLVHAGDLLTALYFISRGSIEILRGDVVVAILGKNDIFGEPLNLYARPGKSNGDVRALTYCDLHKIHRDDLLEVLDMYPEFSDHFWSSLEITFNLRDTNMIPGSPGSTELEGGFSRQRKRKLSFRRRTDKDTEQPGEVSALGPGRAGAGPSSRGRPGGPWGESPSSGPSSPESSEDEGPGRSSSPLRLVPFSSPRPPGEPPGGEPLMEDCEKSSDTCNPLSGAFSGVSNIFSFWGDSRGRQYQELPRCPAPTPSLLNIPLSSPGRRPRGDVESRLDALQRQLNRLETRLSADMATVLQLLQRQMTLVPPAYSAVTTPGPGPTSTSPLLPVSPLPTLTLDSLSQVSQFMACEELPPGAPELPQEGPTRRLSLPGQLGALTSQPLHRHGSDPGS

[22] = Elimination half life in Wistar rat at 10 mg/kg, po; type: ADME, organism-based; parameters: dose 10 mg/kg, route oral; settings: in vivo, read-out: beta t1/2 (converted); outline: as §2
[23] = system: Mycobacterium tuberculosis; experiment: Antimycobacterial activity against Mycobacterium tuberculosis H37Rv under hypoxic condition after 6 days by resazurin assay; type: functional
Escherichia coli [24] = experiment: Antimicrobial activity against Escherichia coli ARC523 at 100 uM; type: functional, organism-based; outline: as §1
Haemophilus influenzae [25] = experiment: Antimicrobial activity against Haemophilus influenzae ARC158 at 100 uM; type: functional, organism-based; outline: as §1
[26] = AUC (0 to infinity) in Wistar rat at 2 mg/kg, iv; type: ADME, organism-based; parameters: dose 2 mg/kg, route intravenous, time infinity; settings: plasma; outline: as §2
Cytochrome P450 2C19 = Cytochrome P450 2C19 (Homo sapiens, UniProt P33261); experiment: Inhibition of CYP2C19 (unknown origin); type: ADME; outline: as §3
Sequence of Cytochrome P450 2C19 (P33261 whole entry): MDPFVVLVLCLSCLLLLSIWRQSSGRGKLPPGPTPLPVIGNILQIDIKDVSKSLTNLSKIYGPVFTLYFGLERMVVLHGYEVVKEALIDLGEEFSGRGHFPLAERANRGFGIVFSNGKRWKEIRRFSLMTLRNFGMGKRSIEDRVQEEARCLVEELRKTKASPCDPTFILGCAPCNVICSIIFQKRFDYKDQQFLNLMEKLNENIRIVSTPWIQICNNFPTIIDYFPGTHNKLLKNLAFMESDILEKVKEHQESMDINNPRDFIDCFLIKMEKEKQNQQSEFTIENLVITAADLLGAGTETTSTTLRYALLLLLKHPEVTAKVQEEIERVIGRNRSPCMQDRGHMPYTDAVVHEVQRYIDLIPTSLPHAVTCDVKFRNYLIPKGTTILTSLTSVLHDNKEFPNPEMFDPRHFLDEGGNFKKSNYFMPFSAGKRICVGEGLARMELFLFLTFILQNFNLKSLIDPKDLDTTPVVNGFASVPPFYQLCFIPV

[27] = Permeability of the compound from apical to basolateral side in human Caco2 cells; type: ADME, cell-based; settings: Caco-2, read-out: permeability
[28] = Intrinsic clearance in human liver microsomes at 1 uM up to 30 mins by LC-MS/MS analysis; type: ADME; settings: read-out: CLH
Cytochrome P450 2D6 = Cytochrome P450 2D6 (Homo sapiens, UniProt P10635); experiment: Inhibition of CYP2D6 (unknown origin); type: ADME; outline: as §3
Sequence of Cytochrome P450 2D6 (P10635 whole entry): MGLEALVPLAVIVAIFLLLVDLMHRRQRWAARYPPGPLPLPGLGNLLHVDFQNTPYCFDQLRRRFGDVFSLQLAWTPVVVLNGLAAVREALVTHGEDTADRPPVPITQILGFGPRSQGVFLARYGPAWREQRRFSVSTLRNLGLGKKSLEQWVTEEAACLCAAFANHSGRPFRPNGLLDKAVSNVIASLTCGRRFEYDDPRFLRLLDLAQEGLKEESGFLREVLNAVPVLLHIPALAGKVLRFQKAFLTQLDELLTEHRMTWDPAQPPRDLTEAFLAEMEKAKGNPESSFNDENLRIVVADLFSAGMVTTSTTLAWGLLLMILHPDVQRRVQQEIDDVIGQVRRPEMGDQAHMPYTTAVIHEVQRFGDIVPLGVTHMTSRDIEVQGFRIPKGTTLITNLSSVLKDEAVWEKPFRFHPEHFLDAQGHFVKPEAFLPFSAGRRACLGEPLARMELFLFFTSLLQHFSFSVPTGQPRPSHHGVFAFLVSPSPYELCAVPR

[29] = AUC (0 to infinity) in Wistar rat at 10 mg/kg, po; type: ADME, organism-based; parameters: time infinity, dose 10 mg/kg, route oral; settings: plasma; outline: as §2
Candida albicans = experiment: Antimicrobial activity against Candida albicans ARC527 at 100 uM; type: functional, organism-based; outline: as §1
[30] = system: Mycolicibacterium smegmatis; experiment: Ratio of IC50 for Mycobacterium smegmatis DprE1 Y321H mutant to IC50 for Mycobacterium smegmatis recombinant wild type DprE1
Outline: (§4)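 Recombinant M. smegmatis DprE1 (thioredoxin-6His fusion), wild type or Y321H, 75 nM. Enzyme was preincubated 30 min in FAD assay mix: 50 mM glycylglycine pH 8.5, 200 mM potassium glutamate, 10 μM FAD, 0.002% Brij-35, 2% DMSO. Reaction was started with 300 μM farnesylphosphoryl-β-D-ribofuranose, 0.01 mg/mL HRP and 50 μM amplex red at 25 °C.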

[31] = system: Mycobacterium tuberculosis; experiment: Antimycobacterial activity against Mycobacterium tuberculosis over expressing DprE1 after 5 days by standard microdilution method; type: functional; settings: 120 h
[32] = Solubility of the compound in fed-state simulated intestinal fluid at pH 6.5; type: ADME
[33] = Inhibition of Mycobacterium smegmatis DprE1 Y321H mutant using farnesylphosphoryl-beta-D-ribofuranose as substrate assessed as conversion of amplex red to resorufin after 30 mins; parameters: species or system Mycolicibacterium smegmatis; outline: as §4

SMILES | MIC [1] [µM] | Activity [2] | Activity (Escherichia coli [3]) | MCC at 72 h [4] [µM] | Activity [5] | Papp B→A [6] [×10⁻⁶ cm/s] | Activity (Streptococcus pneumoniae) | Activity (Klebsiella pneumoniae) | Activity (Pseudomonas aeruginosa [10]) | hepatocyte CLint at 1 µM [11] [µL/min/1e6 cells] | INH (Cytochrome P450 1A2) [µM] | fraction unbound at 18 h, 20 µM [12] | INH (Cytochrome P450 2C9) [µM] | INH (Cytochrome P450 3A4) [µM] | solubility at 24 h [14] [µM] | logD [15] | Activity (Staphylococcus aureus) | IC50 [17] [µM] | Activity (Haemophilus influenzae [18]) | Activity (Pseudomonas aeruginosa [19]) | also measured
Cn1ncc(C(=O)N2CCC(Nc3cc(=O)n(C)c4ccccc34)CC2)c1Cl | 25 (≈ 10 µg/mL) | inactive | inactive | > 100 | inactive | 23 | inactive | inactive | inactive | 8 | > 30 | 0.03 | > 30 | > 30 | 78 (≈ 31.2 µg/mL) | 2 | inactive | 0.14 | inactive | inactive | clearance [7]: 24.8 mL/min/kg; bioavailability [8]: 100%; C0 [9]: 5.4 µM; half-life [13]: 1.1 h; Cmax [16]: 7 µM; IC50 (Adenosine receptor A1): 8 µM; Vd [20]: 1.2 L/kg; IC50 [21]: > 33 µM; half-life [22]: 1.3 h; Activity [23]: inactive; Activity (Escherichia coli [24]): inactive; Activity (Haemophilus influenzae [25]): inactive; AUC(0-inf) [26]: 3.4 µM·h; INH (Cytochrome P450 2C19): > 30 µM; Papp A→B [27]: 4 ×10⁻⁶ cm/s; microsomal CLint at 1 µM [28]: 14 µL/min/mg; INH (Cytochrome P450 2D6): > 30 µM; AUC(0-inf) [29]: 19 µM·h; Activity (Candida albicans): inactive
Cc1onc(C(=O)N2CCC(Nc3cc(=O)n(C)c4cc(F)c(F)cc34)CC2)c1C | 0.78 (≈ 0.325 µg/mL) | inactive | inactive | > 16 | inactive | 21 | inactive | inactive | inactive | 17 | > 30 | 0.05 | > 30 | > 30 | 28 (≈ 11.7 µg/mL) | 2.3 | inactive | 0.038 | inactive | inactive | fold change (FC) [30]: 165; MIC [31]: 100 µM (≈ 41.6 µg/mL); solubility [32]: 91 µM (≈ 37.9 µg/mL); IC50 [33]: 7.02 µM; IC50 (Adenosine receptor A1): 8 µM; Activity [23]: inactive; Activity (Escherichia coli [24]): inactive; Activity (Haemophilus influenzae [25]): inactive; INH (Cytochrome P450 2C19): > 30 µM; Papp A→B [27]: 22 ×10⁻⁶ cm/s; microsomal CLint at 1 µM [28]: 49 µL/min/mg; INH (Cytochrome P450 2D6): > 30 µM; Activity (Candida albicans): inactive
